Activity calls are given as the source filed them. No cut-off for these calls is given here.
Experiments:
Candida albicans = test: Antimicrobial activity against Candida albicans ATCC 10231 by agar overlay technique; assay type: functional
Outline: (§1)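 Adapted agar overlay technique. Strains came from a university microbiology collection. Media were nutrient broth, nutrient agar, mycological peptone and Sabouraud dextrose agar.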

Bacillus subtilis [1] = test: Antimicrobial activity against Bacillus subtilis ATCC 6633 by agar overlay technique; assay type: functional; outline: as §1
Staphylococcus aureus [2] = test: Antimicrobial activity against Staphylococcus aureus ATCC 9144 by agar overlay technique; assay type: functional; outline: as §1
Pseudomonas aeruginosa [3] = test: Antimicrobial activity against Pseudomonas aeruginosa NCTC 10332 by agar overlay technique; assay type: functional; outline: as §1
Escherichia coli = test: Antimicrobial activity against Escherichia coli ATCC 11229 by agar overlay technique; assay type: functional; outline: as §1
[4] = test system: Radical scavenging activity; test: Antioxidant activity assessed as DPPH radical scavenging activity after 30 mins; assay type: functional
Outline: (§2)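 Semiquantitative TLC-based DPPH radical scavenging, followed over an 8 h period with readings at 30 min, 2 h and 8 h. Activity is expressed as the minimum inhibitory quantity (MIQ, µg) on the plate. Run in duplicate.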

[5] = test system: Radical scavenging activity; test: Antioxidant activity assessed as DPPH radical scavenging activity after 2 hrs; assay type: functional; outline: as §2
[6] = test system: Radical scavenging activity; test: Antioxidant activity assessed as DPPH radical scavenging activity after 8 hrs; assay type: functional; outline: as §2
Bacillus subtilis [7] = test: Antimicrobial activity against Bacillus subtilis ATCC 6633 at 100 ug by agar overlay technique; assay type: functional, organism-based
Staphylococcus aureus [8] = test: Antimicrobial activity against Staphylococcus aureus ATCC 9144 at 100 ug by agar overlay technique; assay type: functional, organism-based
Pseudomonas aeruginosa [9] = test: Antimicrobial activity against Pseudomonas aeruginosa NCTC 10332 at 100 ug by agar overlay technique; assay type: functional, organism-based

Row | Structure (SMILES) | MIC (Candida albicans) [µg] | MIC (Bacillus subtilis [1]) [µg] | MIC (Staphylococcus aureus [2]) [µg] | MIC (Pseudomonas aeruginosa [3]) [µg] | MIC (Escherichia coli) [µg] | MIC [4] | MIC [5] | MIC [6] [µg] | Activity (Bacillus subtilis [7]) | Activity (Staphylococcus aureus [8]) | Activity (Pseudomonas aeruginosa [9])
1 | Clc1ccc(COC(Cn2ccnc2)c2ccc(Cl)cc2Cl)c(Cl)c1 (stereo unspecified) [MICONAZOLE] | 0.001 | – | – | – | – | – | – | – | – | – | –
2 | C[C@H]1C(=O)CC[C@@H]2[C@]1(C)CC[C@H]1[C@@]2(C)CC[C@@]2(C)[C@H]3C[C@@](C)(C(=O)O)CC[C@]3(C)CC[C@]12C [OCTANDRONIC ACID] | 0.01 | 0.01 | 0.5 | 0.01 | 0.01 | inactive | inactive | 10 | – | – | –
3 | C[C@@H]1CC(=O)[C@H](OC(=O)c2ccoc2)[C@@]2(C)[C@@H](OC(=O)c3ccoc3)C[C@@H]3C[C@]12OC3(C)C | 0.5 | 10 | 50 | 10 | 10 | inactive | 10 µg | 10 | – | – | –
4 | CC1=CC(=O)[C@H](OC(=O)c2ccoc2)[C@@]2(C)[C@@H](OC(=O)c3ccoc3)C[C@@H]3C[C@]12OC3(C)C | 10 | – | – | – | 50 | inactive | 50 µg | 10 | inactive | inactive | inactive
5 | O=C(N[C@H](CO)[C@H](O)c1ccc([N+](=O)[O-])cc1)C(Cl)Cl [CHLORAMPHENICOL] | – | 0.001 | 0.001 | 0.001 | 0.001 | – | – | – | – | – | –
6 | O=C1O[C@H]([C@@H](O)CO)C(O)=C1O | – | – | – | – | – | 10 µg | 0.5 µg | 0.01 | – | – | –
7 | C[C@@H]1CC[C@H](OC(=O)c2ccoc2)[C@@]2(C)[C@@H](OC(=O)c3ccoc3)C[C@@H]3C[C@]12OC3(C)C | 0.01 | 0.5 | 10 | 0.5 | 10 | inactive | 10 µg | 10 | – | – | –
8 | C=C(C)[C@@H]1CC[C@]2(C)[C@H](CC=C3[C@@H]4C[C@](C)(C(=O)O)CC[C@]4(C)CC[C@]32C)[C@@]1(C)CCC(=O)O | 0.001 | 0.01 | 0.001 | 0.01 | 0.01 | inactive | inactive | 10 | – | – | –
9 | O=C(O)c1cc(O)c(O)c(O)c1 | – | – | – | – | – | 0.01 µg | 0.01 µg | 0.01 | – | – | –

Source: ChEMBL document CHEMBL1165985, “Dihydro-beta-agarofuran sesquiterpenes and pentacyclic triterpenoids from the root bark of Osyris lanceolata” (2010)
